We go through one molecule from ChEMBL document CHEMBL3414544, “PAINS in the assay: chemical mechanisms of assay interference and promiscuous enzymatic inhibition observed during a sulfhydryl-scavenging HTS” (J Med Chem, 2015).

Data set [1] deals with T1, Histone acetyltransferase RTT109 (Saccharomyces cerevisiae (strain ATCC 204508 / S288c) (Baker's yeast)) (UniProt Q07794).
T1 sequence (whole entry): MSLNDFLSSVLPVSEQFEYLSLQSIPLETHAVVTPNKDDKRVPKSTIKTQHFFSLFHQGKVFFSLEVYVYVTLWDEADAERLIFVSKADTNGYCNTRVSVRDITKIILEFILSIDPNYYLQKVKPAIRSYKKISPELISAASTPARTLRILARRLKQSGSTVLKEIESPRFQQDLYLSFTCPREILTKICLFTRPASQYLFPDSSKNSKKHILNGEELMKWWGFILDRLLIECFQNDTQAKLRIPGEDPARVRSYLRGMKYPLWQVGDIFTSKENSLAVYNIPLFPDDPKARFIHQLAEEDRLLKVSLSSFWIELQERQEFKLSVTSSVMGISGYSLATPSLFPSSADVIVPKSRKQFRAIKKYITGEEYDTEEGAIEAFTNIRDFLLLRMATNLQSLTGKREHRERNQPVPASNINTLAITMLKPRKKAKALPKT
The data set is described as follows: Inhibition of Vps75-stimulated recombinant Saccharomyces cerevisiae histone acetyltransferase Rtt109 using [3H]-acetyl-CoA assessed as acetate incorporation […] by liquid scintillation counting in presence of 1 mM DTT.

Data set [2] concerns the target Histone acetyltransferase GCN5 (Saccharomyces cerevisiae S288c, UniProt Q03330). The data set is described as follows: Inhibition of yeast histone acetyltransferase Gcn5-Ada2-Ada3 complex using tetramer and [3H]-acetyl-CoA assessed as acetate incorporation after 30 mins by liquid scintillation counting. The note with it: read-out: IC50.
In data set [3] the target is Histone acetyltransferase GCN5 (Saccharomyces cerevisiae S288c) (UniProt Q03330). The data set is described as follows: Inhibition of yeast histone acetyltransferase Gcn5-Ada2-Ada3 complex using tetramer and [3H]-acetyl-CoA assessed as acetate incorporation […] by liquid scintillation counting in presence of 1 mM DTT.
The target in data set [4] is T1, Histone acetyltransferase RTT109 (Saccharomyces cerevisiae (strain ATCC 204508 / S288c) (Baker's yeast)). The data set is described as follows: Inhibition of Vps75-stimulated recombinant Saccharomyces cerevisiae histone acetyltransferase Rtt109 assessed as H3K56 acetylated product at […] after 45 mins by Slot bolt inhibiton assay.
The target is the same in data set [5]. The data set is described as follows: Inhibition of Vps75-stimulated recombinant Saccharomyces cerevisiae histone acetyltransferase Rtt109 assessed as H3K27 acetylated product at […] after 45 mins by Slot bolt inhibiton assay.
Data set [6] can be described thus: Fluorescence quenching assessed as fluorescence signal reduction at 10 uM after 10 mins. The data set is classed as physicochemical. The essentials: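 CPM (20 μM final) and CoA (5 μM final) reacted to completion in assay buffer (stable plateau, usually ~5 min); adduct solution added to wells preplated with compound; shaken 5 min, equilibrated 5 min at room temperature; fluorescence intensity read as percent signal reduction versus DMSO controls. Flagged as quencher at >20% signal reduction at 10 μM final compound.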

Data set [7] can be described thus: Chemical stability of the compound in HTS buffer assessed as GSH adduct formation by UPLC-MS analysis. The data set is classed as physicochemical. An outline of the steps: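 Compound (typically 0.5 mM final) incubated in HTS buffer (pH 8.0) for 5, 15 or 30 min, then reduced glutathione added (2 equiv per 1 equiv compound); aliquots analysed by UPLC–MS (BEH C18 column, ELS and 254 nm traces) 5 min after GSH addition, and the same sample re-analysed 15 min later. HTS-like conditions but 5% DMSO, no detergent.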

The target of data set [8] is T2, Histone acetyltransferase RTT109 (Saccharomyces cerevisiae (strain ATCC 204508 / S288c) (Baker's yeast), UniProt Q07794).
T2 sequence (Q07794 whole entry): T1 sequence (whole entry)
Description: Inhibition of Vps75-stimulated recombinant Saccharomyces cerevisiae histone acetyltransferase Rtt109 using [3H]-acetyl-CoA assessed as acetate incorporation after 30 mins by liquid scintillation counting. The note with it: read-out: IC50.

Data set [9] deals with T3, Histone acetyltransferase p300 (Homo sapiens, UniProt Q09472). The data set is described as follows: Inhibition of recombinant histone acetyltransferase p300 (unknown origin) using dH3-H4 tetramer and [3H]-acetyl-CoA assessed as acetate incorporation after 5 mins by liquid scintillation counting in presence of 1 mM DTT.
Data set [10] is described as follows: Fluorescence quenching in HTS buffer with 20 uM 7-diethylamino-3-(4'-maleimidyl-phenyl)-4-methylcoumarin assessed as fluorescence signal reduction at 10 uM after 10 mins. The data set is classed as physicochemical.
Data set [11] addresses T4, Lupus La protein (Homo sapiens) (UniProt P05455).
T4 sequence (whole entry): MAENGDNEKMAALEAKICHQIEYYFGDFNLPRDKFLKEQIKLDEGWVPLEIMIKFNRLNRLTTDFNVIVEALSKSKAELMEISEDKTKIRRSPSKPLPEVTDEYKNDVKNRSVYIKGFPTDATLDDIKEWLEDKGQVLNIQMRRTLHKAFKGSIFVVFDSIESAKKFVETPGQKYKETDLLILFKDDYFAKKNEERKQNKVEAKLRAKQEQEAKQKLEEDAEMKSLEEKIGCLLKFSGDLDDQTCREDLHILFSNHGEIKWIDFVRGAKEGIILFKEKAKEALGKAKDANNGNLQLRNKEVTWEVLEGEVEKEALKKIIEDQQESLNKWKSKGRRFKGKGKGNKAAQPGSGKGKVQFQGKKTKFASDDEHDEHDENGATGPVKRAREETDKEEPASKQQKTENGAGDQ
The data set is described as follows: Induction of thiol reactivity with La protein (unknown origin) using […] assessed as protein reactivity by ALARM NMR in presence of 20 mM DTT. The essentials:
(§1)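 ALARM NMR with recombinant La antigen expressed in E. coli Rosetta, 15N-labelled and 13C-labelled at Leu/Ile δ-methyl and Val γ-methyl groups; protein pre-reduced with 20 mM DTT then dialysed DTT-free under N2.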

Data set [12] in a line: Fluorescence quenching in HTS buffer with […] CoA assessed as fluorescence signal reduction at 10 uM after 10 mins. The data set is classed as physicochemical.
Data set [13] deals with T4, Lupus La protein (Homo sapiens). The data set is described as follows: Induction of thiol reactivity with La protein (unknown origin) using […] assessed as protein reactivity by ALARM NMR. An outline of the steps:
as §1

The nature of data set [14]: Fluorescence quenching in HTS buffer assessed as fluorescence signal reduction at 10 uM after 10 mins. The data set is classed as physicochemical.
Data set [15] concerns the target T2, Histone acetyltransferase RTT109. The data set is described as follows: Inhibition of Vps75-stimulated recombinant Saccharomyces cerevisiae histone acetyltransferase Rtt109 using Asf1-dH3-H4 as substrate assessed as coenzyme A production after 45 mins by CPM based HTS assay. The note with it: read-out: IC50. The essentials: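 Recombinant Rtt109–Vps75 at 50 nM, with Asf1–dH3–H4 as substrate and acetyl-CoA as acetyl donor. Buffer contained freshly prepared 0.01% Triton X-100. The CoA product was detected by fluorescence of its CPM adduct. Plates had Z′ ≥0.5. IC50 came from a four-parameter variable-slope fit.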

Data set [16] has as its target T3, Histone acetyltransferase p300. The data set is described as follows: Inhibition of recombinant histone acetyltransferase p300 (unknown origin) using dH3-H4 tetramer and [3H]-acetyl-CoA assessed as acetate incorporation […] by liquid scintillation counting. The note with it: read-out: IC50.

The source made the active and inactive calls. Unless noted, the calls are words filed in the database; no cut-off is given here.

T3 sequence (Q09472 whole entry): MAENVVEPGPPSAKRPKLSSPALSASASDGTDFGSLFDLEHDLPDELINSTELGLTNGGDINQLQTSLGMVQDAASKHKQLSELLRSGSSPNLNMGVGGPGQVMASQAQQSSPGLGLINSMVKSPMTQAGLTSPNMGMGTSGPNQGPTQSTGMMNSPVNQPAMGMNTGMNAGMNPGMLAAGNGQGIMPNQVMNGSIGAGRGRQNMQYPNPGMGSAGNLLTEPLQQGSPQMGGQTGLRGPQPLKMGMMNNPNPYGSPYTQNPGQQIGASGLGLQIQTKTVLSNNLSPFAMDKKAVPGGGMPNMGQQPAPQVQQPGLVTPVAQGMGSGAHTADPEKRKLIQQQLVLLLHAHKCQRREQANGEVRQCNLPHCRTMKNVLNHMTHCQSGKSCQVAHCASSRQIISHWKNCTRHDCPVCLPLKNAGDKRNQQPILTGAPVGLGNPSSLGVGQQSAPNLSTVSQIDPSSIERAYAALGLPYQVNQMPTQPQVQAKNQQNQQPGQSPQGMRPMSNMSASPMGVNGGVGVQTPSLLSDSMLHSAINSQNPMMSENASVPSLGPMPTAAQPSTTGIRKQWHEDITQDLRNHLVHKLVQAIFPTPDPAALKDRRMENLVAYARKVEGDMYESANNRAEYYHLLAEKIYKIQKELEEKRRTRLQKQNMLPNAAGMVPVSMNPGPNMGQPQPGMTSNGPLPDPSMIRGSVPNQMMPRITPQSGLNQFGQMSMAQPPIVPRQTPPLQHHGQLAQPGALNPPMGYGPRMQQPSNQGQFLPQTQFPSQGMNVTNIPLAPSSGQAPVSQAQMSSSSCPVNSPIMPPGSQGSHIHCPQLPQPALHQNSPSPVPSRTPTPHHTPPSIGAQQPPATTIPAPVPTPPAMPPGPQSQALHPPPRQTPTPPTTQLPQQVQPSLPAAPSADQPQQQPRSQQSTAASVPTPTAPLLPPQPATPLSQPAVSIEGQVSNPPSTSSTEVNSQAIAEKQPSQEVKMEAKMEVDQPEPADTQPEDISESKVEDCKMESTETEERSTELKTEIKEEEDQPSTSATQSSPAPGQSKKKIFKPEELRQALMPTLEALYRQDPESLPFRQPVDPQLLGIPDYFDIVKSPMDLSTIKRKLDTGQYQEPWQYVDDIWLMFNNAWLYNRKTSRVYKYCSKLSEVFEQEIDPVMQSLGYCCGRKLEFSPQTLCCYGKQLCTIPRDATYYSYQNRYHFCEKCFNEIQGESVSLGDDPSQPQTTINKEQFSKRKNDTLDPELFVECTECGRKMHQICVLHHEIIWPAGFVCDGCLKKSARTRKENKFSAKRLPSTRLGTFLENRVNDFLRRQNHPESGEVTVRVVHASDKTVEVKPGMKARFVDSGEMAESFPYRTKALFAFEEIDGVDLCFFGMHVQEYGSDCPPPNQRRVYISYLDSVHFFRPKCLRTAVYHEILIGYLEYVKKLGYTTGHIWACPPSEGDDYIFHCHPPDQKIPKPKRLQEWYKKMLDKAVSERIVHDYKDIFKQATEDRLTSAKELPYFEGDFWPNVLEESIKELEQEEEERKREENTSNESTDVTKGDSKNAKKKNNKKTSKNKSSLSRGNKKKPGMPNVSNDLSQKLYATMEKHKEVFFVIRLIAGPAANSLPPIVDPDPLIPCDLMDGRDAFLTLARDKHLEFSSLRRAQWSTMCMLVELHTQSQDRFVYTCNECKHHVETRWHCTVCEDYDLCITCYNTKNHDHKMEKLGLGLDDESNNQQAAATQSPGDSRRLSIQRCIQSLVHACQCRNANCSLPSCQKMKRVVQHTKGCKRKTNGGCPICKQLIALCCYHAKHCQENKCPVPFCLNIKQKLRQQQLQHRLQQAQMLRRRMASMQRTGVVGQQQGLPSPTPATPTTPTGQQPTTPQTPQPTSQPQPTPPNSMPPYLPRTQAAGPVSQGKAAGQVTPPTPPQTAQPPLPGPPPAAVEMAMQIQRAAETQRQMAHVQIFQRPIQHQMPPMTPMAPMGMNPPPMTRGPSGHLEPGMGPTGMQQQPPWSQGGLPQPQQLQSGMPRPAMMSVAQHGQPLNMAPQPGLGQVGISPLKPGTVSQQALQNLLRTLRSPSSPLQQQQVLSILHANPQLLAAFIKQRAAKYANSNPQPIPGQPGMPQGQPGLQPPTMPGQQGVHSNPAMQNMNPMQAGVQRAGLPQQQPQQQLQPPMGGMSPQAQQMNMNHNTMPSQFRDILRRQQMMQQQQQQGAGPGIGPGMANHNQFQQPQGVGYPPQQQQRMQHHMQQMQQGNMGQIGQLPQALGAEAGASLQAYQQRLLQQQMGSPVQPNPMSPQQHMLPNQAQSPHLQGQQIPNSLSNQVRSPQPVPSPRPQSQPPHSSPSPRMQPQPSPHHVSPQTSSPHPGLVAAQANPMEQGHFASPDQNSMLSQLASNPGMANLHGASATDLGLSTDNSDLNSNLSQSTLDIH
Chain of Histone acetyltransferase GCN5 (Q03330 whole entry): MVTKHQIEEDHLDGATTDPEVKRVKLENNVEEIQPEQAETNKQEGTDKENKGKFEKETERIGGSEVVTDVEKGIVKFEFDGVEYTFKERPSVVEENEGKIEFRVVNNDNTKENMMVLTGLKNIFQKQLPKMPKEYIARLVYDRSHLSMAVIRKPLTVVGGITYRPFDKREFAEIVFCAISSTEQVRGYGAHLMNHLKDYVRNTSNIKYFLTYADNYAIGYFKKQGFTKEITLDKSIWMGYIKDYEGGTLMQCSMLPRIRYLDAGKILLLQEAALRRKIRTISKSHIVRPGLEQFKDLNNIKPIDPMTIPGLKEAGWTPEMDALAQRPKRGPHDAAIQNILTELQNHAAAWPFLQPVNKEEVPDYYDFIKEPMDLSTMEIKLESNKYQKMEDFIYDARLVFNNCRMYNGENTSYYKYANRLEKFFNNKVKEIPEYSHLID
Chain of Histone acetyltransferase GCN5 (Saccharomyces cerevisiae S288c) (Q03330 whole entry): as above

As a reminder, the IC50 is the concentration needed to halve the response being measured. With `O=[N+]([O-])c1cc(Br)c2nsnc2c1Sc1ncnc2[nH]cnc12`, the outcome in data set [1], in [3], in data set [4], in data set [5], in data set [9] and in [13] was Active. Moreover, the IC50 in [2] was 4.6 µM; in [8], 3.9 µM; in data set [15], 2.8 µM; in data set [16], 2.2 µM. Further, the Activity result in [6], in [10], in data set [12] and in data set [14] was “Not Active” in each case. Further, the Stability entry in data set [7] is listed as “Unstable”. In addition, the result in data set [11] was inactive.
